From PubChem BioAssay AID588837 (Broad Institute, 2011)
The source made the active and inactive calls. How the calls were made is not given here.

target: Scavenger receptor class B member 1 (Mus musculus) (UniProt Q61009); experiment: inhibitors of C384S mutant SR-BI HDL uptake, late-stage follow-up, mechanism study for SR-BI HDL uptake inhibitor project, C384S mutant cells, scintillation, powder samples (AID 588837); conditions: CHO ldlA C384S mSR-BI, [3H]CE-HDL uptake, 2 h; at 1 µM; active compounds read low
How it was run: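 Assay system – CHO cells lacking LDL receptor, overexpressing C384S mutant SR-BI · Compound dosing – 0.5% DMSO with compound · Detection – scintillation counting · Times – 1 h pretreatment plus 2 h uptake at 37 °C · Medium – Ham's F12K medium with 0.5% fatty acid-free BSA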

Scavenger receptor class B member 1 (Mus musculus), sequence (Q61009 whole entry C384S): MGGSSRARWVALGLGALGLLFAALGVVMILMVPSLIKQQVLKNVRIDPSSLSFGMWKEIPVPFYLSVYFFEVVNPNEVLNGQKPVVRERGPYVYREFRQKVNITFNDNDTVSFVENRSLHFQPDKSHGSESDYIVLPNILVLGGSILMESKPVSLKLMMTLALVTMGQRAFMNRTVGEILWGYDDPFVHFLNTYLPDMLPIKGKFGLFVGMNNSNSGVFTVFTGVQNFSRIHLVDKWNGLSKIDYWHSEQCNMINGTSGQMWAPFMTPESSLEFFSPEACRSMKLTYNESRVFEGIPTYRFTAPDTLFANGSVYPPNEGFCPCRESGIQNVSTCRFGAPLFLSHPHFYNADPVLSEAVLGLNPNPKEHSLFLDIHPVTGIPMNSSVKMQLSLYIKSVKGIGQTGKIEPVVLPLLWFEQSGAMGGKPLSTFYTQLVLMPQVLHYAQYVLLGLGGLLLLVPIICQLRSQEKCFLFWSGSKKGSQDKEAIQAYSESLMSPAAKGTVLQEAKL

| cholesterol uptake | Compound |
| --- | --- |
| 89.4% | COc1ccc(-c2nnn(CC(=O)N(C3CCCCC3)C(C)C(=O)NC3CCCC3)n2)cc1OC (stereo not given) |
| 84.4% | Cc1ccc2oc(-c3cccc(NC(=O)c4cc(-n5cnnc5)ccc4Cl)c3)nc2c1 |
| 121% (inactive) | O=C(Nc1ccc(Cl)cc1C(=O)c1ccc(Cl)cc1)c1cc(Br)ccc1NS(=O)(=O)c1ccc(Cl)cc1 |

Second part, the compound before the results:

| Compound | cholesterol uptake |
| --- | --- |
| CCOC(=O)N1CCC(NC(=O)c2ccc3c(c2)N(Cc2ccc(F)cc2)CCS3)CC1 | 78.2% |
| CCC(=O)N1CCc2cc(-c3csc(NC(=O)c4ccco4)n3)ccc21 | 88.3% |
